Laboratory results: article PMC4682886 (ChemMedChem, 2015)

Legend:
NIH 3T3 cells = experiment: Cytotoxicity against NIH 3T3 cells; format: cell-based; settings: concentrations up to 1.5 mM
Procedure, shortened: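 Test compound applied to NIH 3T3 cells at concentrations up to 1.5 mM. Values are arithmetic means ± SD of three independent experiments.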

[1] = system: C. albicans susceptible strain HLY4123; experiment: Dose-response curves of test compounds against C. albicans with fluconazole; format: cell-based; settings: for EC50: strain HLY4123, in the presence of fluconazole (0.25 μg/mL), mean ± SD of three independent experiments; for activity under the conditions of the assay: strain HLY4123, in combination with fluconazole
[2] = system: partially resistant clinical isolate of C. albicans CaCi-8; settings: cited from earlier work; for active concentration: against CaCi-8 with fluconazole, none active below this, ref [48]–[50]

Row | Compound | EC50 [1] [nM] | further results
1 | Cc1c(Cl)ccc2c1NC(=O)[C@]21N[C@H](Cc2ccccc2)[C@@H]2C(=O)N(c3ccc(F)cc3)C(=O)[C@@H]21 (racemic) [Compound 1, (±)-(3R,3′R,3a′R,6a′S)-3′-benzyl-6-chloro-5′-(4-fluorophenyl)-7-methyl-2′,3′,3a′,6a′-tetrahydro-4′H-spiro[indoline-3,1′-pyrrolo[3,4-c]pyrrole]-2,4′,6′(5′H)-trione] | 11 ± 4 | cytotoxicity (NIH 3T3 cells): only weak cytotoxicity
2 | O=C1[C@H]2[C@@H](Cc3ccccc3)N[C@]3(C(=O)Nc4ccccc43)[C@H]2C(=O)N1Cc1ccccc1 (racemic) [Compound 8, (±)-(3R,3′R,3a′R,6a′S)-3′,5′-Dibenzyl-2′,3′,3a′,6a′-tetrahydro-4′H-spiro [indoline-3,1′-pyrrolo[3,4-c]pyrrole]-2,4′,6′(5′H)-trione] | ~10000 | –
3 | O=C1[C@H]2[C@@H](Cc3c[nH]c4ccccc34)N[C@]3(C(=O)Nc4ccccc43)[C@H]2C(=O)N1Cc1ccccc1 (racemic) [Compound 9, (±)-(3R,3′R,3a′R,6a′S)-3′-((1H-Indol-3-yl)methyl)-5′-benzyl-2′,3′,3a′,6a′-tetrahydro-4′H-spiro[indoline-3,1′-pyrrolo[3,4-c]pyrrole]-2,4′,6′(5′H)-trione] | ~10000 | –
4 | CC(C)(C)OC(=O)NCCCC[C@H]1N[C@]2(C(=O)Nc3ccccc32)[C@H]2C(=O)N(Cc3ccccc3)C(=O)[C@@H]12 (racemic) [Compound 10, (±)-tert-Butyl (4-((3R,3′R,3a′R,6a′S)-5′-benzyl-2,4′,6′-trioxo-3′,3a′,4′,5′, 6′,6a′-hexahydro-2′H-spiro[indoline-3,1′-pyrrolo[3,4-c]pyrrol]-3′-yl)butyl)carbamate] | > 100000 | –
5 | O=C1[C@H]2[C@@H](Cc3ccccc3)N[C@]3(C(=O)N(Cc4ccccc4)c4ccccc43)[C@H]2C(=O)N1Cc1ccccc1 (racemic) [Compound 11, (±)-(3R,3′R,3a′R,6a′S)-1,3′,5′-Tribenzyl-2′,3′,3a′,6a′-tetrahydro-4′H-spi ro[indoline-3,1′-pyrrolo[3,4-c]pyrrole]-2,4′,6′(5′H)-trione] | > 10000 | –
6 | O=C1[C@H]2[C@@H](Cc3ccccc3)N[C@]3(C(=O)N(Cc4ccccc4)c4ccccc43)[C@H]2C(=O)N1c1ccccc1 (racemic) [Compound 12, (±)-(3R,3′R,3a′R,6a′S)-1,3′-Dibenzyl-5′-phenyl-2′,3′,3a′,6a′-tetrahydro-4′H-spiro[indoline-3,1′-pyrrolo[3,4-c]pyrrole]-2,4′,6′(5′H)-trione] | > 100000 | –
7 | Cc1c(Cl)ccc2c1NC(=O)[C@]21N[C@H](Cc2ccccc2)[C@@H]2C(=O)N(c3ccccc3)C(=O)[C@@H]21 (racemic) [Compound 13, (±)-(3R,3′R,3a′R,6a′S)-3′-Benzyl-6-chloro-7-methyl-5′-phenyl-2′,3′,3a′, 6a′-tetrahydro-4′H-spiro[indoline-3,1′-pyrrolo[3,4-c]pyrrole]-2,4′,6′ (5′H)-trione] | 1 ± 0.5 | –
8 | Cc1c(Cl)ccc2c1NC(=O)[C@@]21[C@H]2C(=O)N(c3ccccc3)C(=O)[C@H]2[C@H]2CN(C(=O)OC(C)(C)C)CCN21 (racemic) [Compound 14, (±)-tert-Butyl (3R,3a′R,3b′S,9a′S)-6-chloro-7-methyl-1′,2,3′-trioxo-2′-phenyl-2′,3′,3a′,3b′,4′,6′,7′,9a′-octahydrospiro[indoline-3,9′-pyrrolo[3′, 4′:3,4]pyrrolo[1,2-a]pyrazine]-5′(1′H)-carboxylate] | 5.6 ± 3 | –
9 | Cc1c(Cl)ccc2c1NC(=O)[C@@]21[C@H]2C(=O)N(c3ccc(F)cc3)C(=O)[C@H]2[C@H]2CN(C(=O)OC(C)(C)C)CCN21 (racemic) [Compound 15, (±)-tert-Butyl (3R,3a′R,3b′S,9a′S)-6-chloro-2′-(4-fluorophenyl)-7-methyl-1′,2,3′-trioxo-2′,3′,3a′,3b′,4′,6′,7′,9a′-octahydrospiro[indoline-3,9′-pyrrolo[3′,4′:3,4]pyrrolo[1,2-a]pyrazine]-5′(1′H)-carboxylate] | 37 ± 1 | –
10 | Cc1c(Cl)ccc2c1NC(=O)[C@@]21[C@H]2C(=O)N(c3cc(C(F)(F)F)cc(C(F)(F)F)c3)C(=O)[C@H]2[C@H]2CN(C(=O)OC(C)(C)C)CCN21 (racemic) [Compound 16, (±)-tert-Butyl (3R,3a′R,3b′S,9a′S)-2′-(3,5-bis(trifluoromethyl)phenyl)-6-chloro-7-methyl-1′,2,3′-trioxo-2′,3′,3a′,3b′,4′,6′,7′,9a′-octahydrospiro [indoline-3,9′-pyrrolo[3′,4′:3,4]pyrrolo[1,2-a]pyrazine]-5′(1′H)-carboxy late] | 23.7 ± 10 | –
11 | Cc1c(Cl)ccc2c1N(Cc1ccccc1)C(=O)[C@@]21[C@H]2C(=O)N(c3ccccc3)C(=O)[C@H]2[C@H]2CN(C(=O)OC(C)(C)C)CCN21 (racemic) [Compound 17, (±)-tert-butyl (3R,3a′R,3b′S,9a′S)-1-benzyl-6-chloro-7-methyl-1′,2,3′-trioxo-2′-phenyl-2′,3′,3a′,3b′,4′,6′,7′,9a′-octahydrospiro [indoline-3,9′-pyrrolo[3′,4′:3,4]pyrrolo[1,2-a]pyrazine]-5′(1′H)-carboxy late] | > 100000 | –
12 | Cc1cccc2c1NC(=O)[C@@]21[C@H]2C(=O)N(c3ccccc3)C(=O)[C@H]2[C@H]2CN(C(=O)OC(C)(C)C)CCN21 (racemic) [Compound 22, (±)-tert-Butyl (3R,3a′R,3b′S,9a′S)-7-methyl-1′,2,3′-trioxo-2′-phenyl-2′, 3′,3a′,3b′,4′,6′,7′,9a′-octahydrospiro[indoline-3,9′-pyrrolo[3′,4′:3,4]pyrrolo[1,2-a]pyrazine]-5′(1′H)-carboxylate] | 213 ± 80 | –
13 | Cc1ccc2c(c1C)NC(=O)[C@@]21[C@H]2C(=O)N(c3ccccc3)C(=O)[C@H]2[C@H]2CN(C(=O)OC(C)(C)C)CCN21 (racemic) [Compound 23, (±)-tert-Butyl (3R,3a′R,3b′S,9a′S)-6,7-dimethyl-1′,2,3′-trioxo-2′-phenyl-2′,3′,3a′,3b′,4′,6′,7′,9a′-octahydrospiro[indoline-3,9′-pyrrolo[3′,4′:3,4]pyrrolo[1,2-a]pyrazine]-5′(1′H)-carboxylate] | 5.7 ± 6 | –
14 | Cc1c(Cl)ccc2c1NC(=O)[C@@]21[C@H]2C(=O)N(c3ccccc3)C(=O)[C@H]2[C@H]2CNCCN21 (racemic) [Compound 26, (±)-(3R,3a′R,3b′S,9a′S)-6-chloro-7-methyl-2′-phenyl-3a′,4′,5′,6′,7′,9a′-hexahydrospiro[indoline-3,9′-pyrrolo[3′,4′:3,4]pyrolo[1,2-a]pyrazine]-1′,2,3′(2′H,3b′H)-trione] | ~10000 | –
15 | COC(=O)CCCCCCCCC(=O)N1CCN2[C@H](C1)[C@@H]1C(=O)N(c3ccccc3)C(=O)[C@@H]1[C@@]21C(=O)Nc2c1ccc(Cl)c2C (racemic) [Compound 27, (±)-methyl 10-((3R,3a′R,3b′S,9a′S)-6-chloro-7-methyl-1′,2,3′-trioxo-2′-phenyl-2′,3′,3a′,3b′,4′,6′,7′,9a′-octahydrospiro [indoline-3,9′-pyrrolo[3′,4′:3,4]pyrrolo[1,2-a]pyrazin]-5′(1′H)-yl)-10-oxodecanoate] | 37.9 ± 9 | –
16 | CO[C@H](C(=O)N1CCN2[C@H](C1)[C@@H]1C(=O)N(c3ccccc3)C(=O)[C@@H]1[C@@]21C(=O)Nc2c1ccc(Cl)c2C)c1ccccc1 (racemic) [Compound 28, (±)-(3R,3a′R,3b′S,9a′S)-6-chloro-5′-((S)-2-methoxy-2-phenylacetyl)-7-methyl-2′-phenyl-3a′,4′,5′,6′,7′,9a′-hexahydrospiro [indoline-3,9′-pyrrolo[3′,4′:3,4]pyrrolo[1,2-a]pyrazine]-1′,2,3′(2′H, 3b′H)-trione] | 35 ± 7 | –
17 | Cc1c(Cl)ccc2c1NC(=O)[C@@]21[C@H]2C(=O)N(c3ccccc3)C(=O)[C@H]2[C@H]2CN(C(=O)CCc3ccccc3)CCN21 (racemic) [Compound 29, (±)-(3R,3a′R,3b′S,9a′S)-6-chloro-7-methyl-2′-phenyl-5′-(3-phenylpropanoyl)-3a′,4′,5′,6′,7′,9a′-hexahydrospiro[indoline-3,9′-pyrrolo[3′,4′:3,4]pyrrolo[1,2-a]pyrazine]-1′,2,3′(2′H,3b′H)-trione] | 18.1 ± 4 | –
18 | Cc1c(Cl)ccc2c1NC(=O)[C@]21N[C@@H](Cc2ccccc2)[C@H]2C(=O)N(c3ccc(F)cc3)C(=O)[C@H]21 [CID 6584729, (1S,3R,3aR,6aS)-1-benzyl-6′-chloro-5-(4-fluorophenyl)-7′-methylspiro[1,2,3a,6a-tetrahydropyrrolo[3,4-c]pyrrole-3,3′-1H-indole]-2′,4,6-trione] | – | EC50 ([2]; enhancing the effect of fluconazole against CaCi-8, ref [68]): 120 nM
19 | Cc1c(Cl)ccc2c1NC(=O)[C@]21[C@H]2C(=O)N(c3ccccc3)C(=O)[C@H]2[C@@H]2C[C@@H](OC(=O)c3ccccc3)CN21 [Compound 25a, (+)-(3S,3a′S,7′R,8a′S,8b′R)-6-chloro-7-methyl-1′,2,3′-tri oxo-2′-phenyl-2′,3′,3a′,6′,7′,8′,8a′,8b′-octahydro-1′H-spiro[indoline-3,4′-pyrrolo[3,4-a]pyrrolizin]-7′-yl benzoate] | – | activity under the conditions of the assay [1]: almost no activity
20 | Cc1c(Cl)ccc2c1NC(=O)[C@@]21[C@@H]2C(=O)N(c3ccccc3)C(=O)[C@@H]2[C@H]2C[C@@H](OC(=O)c3ccccc3)CN21 [Compound 25b, (−)-(3R,3a′R,7′R, 8a′R,8b′S)-6-chloro-7-methyl-1′,2,3′-trioxo-2′-phenyl-2′,3′,3a′,6′,7′,8′, 8a′,8b′-octahydro-1′H-spiro[indoline-3,4′-pyrrolo[3,4-a]pyrrolizin]-7′-yl benzoate] | – | activity under the conditions of the assay [1]: almost no activity
21 | O=C(c1ccc(Cl)cc1)N1CCN(c2ccnc3cc(Cl)ccc23)CC1 [ML189] | – | active concentration [2]: ≥ 0.7 µM
22 | COC(=O)Cn1nc(-c2cccc(OC)c2)c2ccccc21 [ML212] | – | active concentration [2]: ≥ 0.7 µM
23 | O=C(Cn1c2ccccc2c2nc3n(c(=O)c21)CCS3)N1CCCC1 [ML229] | – | active concentration [2]: ≥ 0.7 µM
24 | (±)-tert-Butyl (3R,3a′R,3b′S,9a′S)-2′-benzyl-1′,2,3′-trioxo-2′,3′,3a′,3b′, 4′,6′,7′,9a′-octahydrospiro[indoline-3,9′-pyrrolo[3′,4′:3,4]pyrrolo[1,2-a]pyrazine]-5′(1′H)-carboxylate [Compound 19] | > 100000 | –
